PERK inhibitor: blocks human PERK kinase; Q9NZJ5; CHO PERK-DD fusion, SEAP luminescence translation reporter; inhibition, % at 5.6 µM; hit rate 0.17% among 220,000; AID 1416;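 active means inhibition above the mean inhibition of all tested compounds plus 3 SD, set separately per screening campaign, cut at about 2.9% in these data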;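 further: PERK kinase domain activated by AP20187 dimerizer at 100 nM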
STAT3 act: increases IL-6 driven STAT3 reporter signal | hit rate 0.91% among 190,000 | AID 871 | activation (% of control), % at 5.6 µM | U3A cells, IL-6 STAT3-luciferase reporter, luminescence; 100% = signal with IL-6 EC80 alone;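 active means activation above the screen-wide mean of compound activation plus 3 SD, cut at about 130% in these data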
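Test system: Human STAT1-deficient U3A cells with stable STAT3-luciferase reporter | Also added: Interleukin-6, 33 ng/mL | Timing: Compound pre-incubation 1 h before IL-6, then 6 h stimulation at 37 °C | Technique: Luciferase reporter luminescence | Read-out: Percent of IL-6-only median luminescence | Benchmarks: IL-6-only wells as 100% reference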
HSF1 inh: HSF1 inhibition; NIH3T3-HGL HSE-luciferase, MG132-induced, luminescence 8 h; active compounds read low; activity change, negative = inhibition, % at 7.5 µM (by protocol); hit rate 0.77% among 300,000; AID 2098;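 active means more than half of replicate wells show activity change below -50%, luminescence cut by over half; inconclusive means some wells, but at most half, below -50%; inactive means no replicate well below -50%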;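 further: luciferase reports HSF-1 transcriptional activity via heat shock element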
PolyA inhibitor: yeast polyadenylation inhibition; S. cerevisiae SKY197-pL101 polyadenylation reporter, beta-gal luminescence; efflux-impaired pdr1/pdr3 knockout yeast; score 100 = 6 SD above DMSO; activity score, % at 12 µM; hit rate 0.02% among 300,000;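 active means lowest replicate activity score at least 50, where 100 means six control SD above control mean; inconclusive means lowest score under 50 but half or more replicates reach 50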;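 further: yeast exposed to compound for 9 h at 30 °C; higher score means more reporter readthrough which indicates perturbed polyadenylation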
Hsp70 activator: Hsp70 transcriptional activation, primary screen. HeLa Hsp70 promoter luciferase reporter, luminescence; scaled: vehicle 0, proteasome-inhibitor control 100%. activation, % at 10 µM. hit rate 0.04% among 200,000. AID 1203;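 active means activation above the mean across all tested compounds plus 3 SD, cutoff set per campaign, cut at about 5.5% in these data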
AHR activator: human AHR activation | AHR-responsive luciferase reporter cells, luminescence | activation, % at 5 µM | hit rate 2.5% among 320,000; in the data active means activation above about 47%
Target sequence (P35869 whole entry, looked up): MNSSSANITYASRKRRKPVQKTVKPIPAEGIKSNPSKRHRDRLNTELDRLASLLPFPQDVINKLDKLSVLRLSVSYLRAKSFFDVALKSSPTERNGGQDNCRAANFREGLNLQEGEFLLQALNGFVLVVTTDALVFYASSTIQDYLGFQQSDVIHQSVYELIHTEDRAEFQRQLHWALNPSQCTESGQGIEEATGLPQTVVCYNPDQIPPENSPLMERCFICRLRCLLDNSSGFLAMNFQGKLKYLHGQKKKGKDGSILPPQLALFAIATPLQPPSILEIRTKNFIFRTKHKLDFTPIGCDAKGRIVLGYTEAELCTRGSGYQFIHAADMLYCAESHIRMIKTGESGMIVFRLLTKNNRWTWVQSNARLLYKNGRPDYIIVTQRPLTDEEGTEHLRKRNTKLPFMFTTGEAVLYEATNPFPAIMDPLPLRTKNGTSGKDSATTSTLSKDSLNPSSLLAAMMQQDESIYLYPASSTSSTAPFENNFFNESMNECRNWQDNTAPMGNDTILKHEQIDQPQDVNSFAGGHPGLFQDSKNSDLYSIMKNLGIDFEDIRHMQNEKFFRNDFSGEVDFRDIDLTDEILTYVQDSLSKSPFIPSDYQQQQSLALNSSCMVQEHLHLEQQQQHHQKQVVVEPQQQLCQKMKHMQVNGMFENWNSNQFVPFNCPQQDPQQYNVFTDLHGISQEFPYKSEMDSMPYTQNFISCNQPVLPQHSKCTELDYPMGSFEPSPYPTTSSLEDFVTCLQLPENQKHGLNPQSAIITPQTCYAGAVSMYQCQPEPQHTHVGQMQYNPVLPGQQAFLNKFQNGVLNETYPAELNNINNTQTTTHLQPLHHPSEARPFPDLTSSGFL
Hits are given with their value; - = inactive; ? = inconclusive; . = no result shown. In the library only some 3.6% were active in any assay of this set; here they are far more common.

SMILES | PERK inhibitor | STAT3 act | HSF1 inh | PolyA inhibitor | Hsp70 activator | AHR activator
Cc1ccc(C2N(c3ccccc3)C(=S)N3CCCN23)cc1 (configuration not stated) | - | - | -82.4 | - | - | -
CC(=O)c1cccc(NC(=O)CN2CCc3cc4c(cc3C2C)OCCCO4)c1 (configuration not stated) | . | . | - | - | . | -
O=C(Cc1cccs1)Nc1nc2c(s1)CCCC2 | - | - | - | - | - | -
Cc1ccc(CS(=O)(=O)c2ncc(Cl)c(C(=O)Nc3nnc(C(C)C)s3)n2)cc1 | . | . | -70.6 | - | . | -
NS(=O)(=O)c1ccc(CCNC(=O)Cc2ccccc2[N+](=O)[O-])cc1 | - | 133.2 | - | - | - | .
Oc1c(Br)cc(Br)cc1CNn1cnnc1 | . | . | - | - | . | -
FC(F)(F)c1ccc(-c2csc(-c3ccno3)n2)cc1 | - | . | - | - | . | 63
COc1ccc(CCNC(=O)[C@H](C)NC(=O)[C@@H]2CSC3c4ccccc4C(=O)N32)cc1 (some centres not stated) | . | . | - | - | . | -
COc1ccc(NC(=O)c2c(N)cnn2C)cc1 | . | . | - | - | . | -
Cc1nc(SCC(=O)c2cccs2)c2oc3ccccc3c2n1 | - | - | - | - | - | 72
COc1cc(OC)cc(C(=O)Nc2ccc(Cn3ccnc3)cc2)c1 | . | . | - | - | . | -
COc1ccc(C(CNC(=O)C2CCN(S(=O)(=O)c3ccc(F)cc3)CC2)N(C)C)cc1 (configuration not stated) | . | . | - | - | . | -
O=[N+]([O-])c1ccc(/C=C/c2ccc3cccc([N+](=O)[O-])c3n2)cc1 | - | - | - | - | - | 105.9
NC(=O)CSc1nc2ccccc2c(=O)n1CCc1ccccc1 | . | . | - | - | . | 74.8
CCc1c(C(=O)Nc2nnc(C3CC3)s2)csc1C | - | - | - | - | - | 67
O=C(O)CCNS(=O)(=O)c1ccc2ccccc2c1 | - | - | - | - | - | -
O=S1(=O)N=C(Oc2ccccc2)c2ccccc21 | 2.9 | - | . | . | - | -
Nc1c(-c2n[nH]c(=S)n2-c2ccc(Cl)cc2Cl)cnn1-c1ccccc1 | - | . | - | - | . | -
O=C(Nc1ccccc1)c1cccc(S(=O)(=O)Nc2ccccn2)c1 | - | - | - | - | - | -
FC(F)(F)c1cccc(Oc2ccc3c(C(F)(F)F)cc(C(F)(F)F)nc3n2)c1 | 3.7 | - | - | - | - | -
COc1ccc2c(c1)c(=O)oc1cc(O)ccc12 | 3.4 | . | - | - | - | -
COc1ccc(/C=N/N(C)c2cc(=O)n(C)c(=O)[nH]2)cc1OC | - | - | - | - | - | -
CCCCNc1c(-c2cccc(-c3ccc(OC)cc3)c2)nc2ccc(C)cn12 | . | . | - | - | . | -
COc1cc(-c2nc3ccccn3c2NCc2ccccc2)ccc1SC1CCCCC1 | . | . | - | - | . | 68.9
Cc1nc(NCCc2cnc[nH]2)c2oc3ccccc3c2n1 | - | - | - | - | - | 53
SMILES | PERK inhibitor | STAT3 act | HSF1 inh | PolyA inhibitor | Hsp70 activator | AHR activator
C/C(=N\Nc1cccc2cccnc12)c1ccccn1 | - | - | - | - | - | 47.0
CNc1c(NS(=O)(=O)c2cc(OC)ccc2OC)c(=O)oc2ccccc12 | . | . | - | - | . | -
CCC1C(=O)n2nc(-c3ccccc3)cc2N=C1C (configuration not stated) | - | - | - | - | - | 51
Cc1ccc(S(=O)(=O)CCC(=O)OC(C)c2nnc(-c3cccs3)o2)cc1 (configuration not stated) | . | . | . | . | . | -
Cc1ccc2nc(-c3ccccn3)oc2c1 | - | - | - | - | - | 61
COc1ccc(-c2sc3ccc(OC)cc3c2-c2ccc(O)cc2)cc1 | . | . | . | . | . | 65
O=C(NC(=S)N1CCCc2ccccc21)c1ccco1 | - | 135 | - | - | - | -
COc1cc(C#Cc2c(-c3cncn3C)n(C)c3ccc(Br)cc23)cc(OC)c1 | . | . | . | . | . | -
O=C1NC(=O)/C(=C/c2cccc(O)c2)N1 | - | . | - | - | . | -
CCc1ccc(C2c3[nH]c4ccccc4c3CCN2C(=O)CN2CCN(CC)CC2)cc1 (configuration not stated) | - | 134.3 | - | - | - | -
O=C(c1cc(C(=O)N2CCCC2)cc([N+](=O)[O-])c1)N1CCCC1 | . | . | - | - | . | -

Screening results (PubChem BioAssay)
